Data published in ChEMBL document CHEMBL1146092, “Practical synthesis and evaluation of the biological activities of 1alpha,25-dihydroxyvitamin D3 antagonists, 1alpha,25-dihydroxyvitamin D3-26,23-lactams. Designed on the basis of the helix 12-folding inhibition hypothesis” (J Med Chem, 2006).

The compounds below were run against T1, Vitamin D3 receptor (Gallus gallus) (UniProt O42392) (assay: Binding affinity to chick intestinal VDR relative to 1,25-D3). Conditions: not given; call rule not given here.
T1 sequence (whole entry): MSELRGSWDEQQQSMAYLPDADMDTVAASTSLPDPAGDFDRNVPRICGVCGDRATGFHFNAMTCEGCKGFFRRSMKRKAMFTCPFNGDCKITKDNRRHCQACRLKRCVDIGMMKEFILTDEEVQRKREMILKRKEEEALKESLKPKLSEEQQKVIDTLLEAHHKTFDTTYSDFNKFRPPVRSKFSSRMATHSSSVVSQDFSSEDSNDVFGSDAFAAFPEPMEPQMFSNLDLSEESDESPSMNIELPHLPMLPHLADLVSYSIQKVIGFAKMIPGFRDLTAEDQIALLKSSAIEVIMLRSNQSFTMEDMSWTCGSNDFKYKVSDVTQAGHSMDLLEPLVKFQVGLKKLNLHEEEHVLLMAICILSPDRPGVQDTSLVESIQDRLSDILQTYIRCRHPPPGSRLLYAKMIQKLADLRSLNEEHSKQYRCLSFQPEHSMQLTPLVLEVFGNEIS
Method in brief: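 Competitive binding: receptor solution was incubated with [26,27-methyl-³H]-1,25-D3 (15 000 dpm, 180 Ci/mmol) and graded test compound in ethanol for 60 min at 25 °C. It was then cooled to 4 °C and precipitated with 40% PEG 6000, and the pellet was spun at 2260g for 60 min at 4 °C. Pellet radioactivity was counted by liquid scintillation. Affinity is expressed relative to 1,25-D3 = 100.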

Compound | Activity [%]
C=C1/C(=C\C=C2/CCC[C@@]3(C)C2CC[C@@H]3[C@H](C)C[C@H]2C[C@](C)(O)C(=O)N2CCCCc2ccccc2)C[C@@H](O)C[C@@H]1O (stereo partly drawn) | 5.24
C=C1/C(=C\C=C2/CCC[C@@]3(C)C2CC[C@@H]3[C@H](C)C[C@H]2C[C@@](C)(O)C(=O)N2C(C)C)C[C@@H](O)C[C@@H]1O (stereo partly drawn) | 0.14
C=C1/C(=C\C=C2/CCC[C@@]3(C)C2CC[C@@H]3[C@H](C)C[C@H]2C[C@@](C)(O)C(=O)N2CCCc2ccccc2)C[C@@H](O)C[C@@H]1O (stereo partly drawn) | 0.09
C=C1/C(=C\C=C2/CCC[C@@]3(C)C2CC[C@@H]3[C@H](C)C[C@@H]2C[C@](C)(O)C(=O)N2Cc2ccccc2)C[C@@H](O)C[C@@H]1O (stereo partly drawn) | 0.25
C=C1/C(=C\C=C2/CCC[C@@]3(C)C2CC[C@@H]3[C@H](C)C[C@H]2C[C@@](C)(O)C(=O)N2CCc2ccccc2)C[C@@H](O)C[C@@H]1O (stereo partly drawn) | 0.34
C=C1/C(=C\C=C2/CCC[C@@]3(C)C2CC[C@@H]3[C@H](C)C[C@@H]2C[C@@](C)(O)C(=O)N2Cc2ccccc2)C[C@@H](O)C[C@@H]1O (stereo partly drawn) | 0.25
C=C1/C(=C\C=C2/CCC[C@@]3(C)C2CC[C@@H]3[C@H](C)C[C@H]2C[C@](C)(O)C(=O)N2Cc2ccccc2)C[C@@H](O)C[C@@H]1O (stereo partly drawn) | 2.74
C=C1/C(=C\C=C2/CCC[C@@]3(C)C2CC[C@@H]3[C@H](C)C[C@@H]2C[C@](C)(O)C(=O)N2CCCc2ccccc2)C[C@@H](O)C[C@@H]1O (stereo partly drawn) | 0.03
C=C1/C(=C\C=C2/CCC[C@@]3(C)C2CC[C@@H]3[C@H](C)C[C@H]2C[C@](C)(O)C(=O)N2CCc2ccccc2)C[C@@H](O)C[C@@H]1O (stereo partly drawn) | 8
C=C1/C(=C\C=C2/CCC[C@@]3(C)C2CC[C@@H]3[C@H](C)C[C@@H]2C[C@](C)(O)C(=O)N2C(C)C)C[C@@H](O)C[C@@H]1O (stereo partly drawn) | 0.11
C=C1/C(=C\C=C2/CCC[C@@]3(C)C2CC[C@@H]3[C@H](C)C[C@@H]2C[C@@](C)(O)C(=O)N2C(C)C)C[C@@H](O)C[C@@H]1O (stereo partly drawn) | 0.14
C=C1/C(=C\C=C2/CCC[C@@]3(C)C2CC[C@@H]3[C@H](C)C[C@H]2C[C@@](C)(O)C(=O)N2Cc2ccc(OC)cc2)C[C@@H](O)C[C@@H]1O (stereo partly drawn) | 0.09
C=C1/C(=C\C=C2/CCC[C@@]3(C)C2CC[C@@H]3[C@H](C)C[C@H]2C[C@](C)(O)C(=O)N2C(C)C)C[C@@H](O)C[C@@H]1O (stereo partly drawn) | 1.52
C=C1/C(=C\C=C2/CCC[C@@]3(C)C2CC[C@@H]3[C@H](C)C[C@H]2C[C@](C)(O)C(=O)N2CCCc2ccccc2)C[C@@H](O)C[C@@H]1O (stereo partly drawn) | 0.68
C=C1/C(=C\C=C2/CCC[C@@]3(C)C2CC[C@@H]3[C@H](C)C[C@@H]2C[C@](C)(O)C(=O)N2CCc2ccccc2)C[C@@H](O)C[C@@H]1O (stereo partly drawn) | 0.19
C=C1/C(=C\C=C2/CCC[C@@]3(C)C2CC[C@@H]3[C@H](C)C[C@@H]2C[C@](C)(O)C(=O)N2CCCCc2ccccc2)C[C@@H](O)C[C@@H]1O (stereo partly drawn) | 0.1
C=C1/C(=C\C=C2/CCC[C@@]3(C)C2CC[C@@H]3[C@H](C)C[C@@H]2C[C@](C)(O)C(=O)N2Cc2ccc(OC)cc2)C[C@@H](O)C[C@@H]1O (stereo partly drawn) | 0.1
C=C1/C(=C\C=C2/CCC[C@@]3(C)C2CC[C@@H]3[C@H](C)C[C@H]2C[C@](C)(O)C(=O)N2Cc2ccc(OC)cc2)C[C@@H](O)C[C@@H]1O (stereo partly drawn) | 2.2
C=C1/C(=C\C=C2/CCC[C@@]3(C)C2CC[C@@H]3[C@H](C)C[C@@H]2C[C@@](C)(O)C(=O)N2CCCc2ccccc2)C[C@@H](O)C[C@@H]1O (stereo partly drawn) | 0.19
C=C1/C(=C\C=C2/CCC[C@@]3(C)C2CC[C@@H]3[C@H](C)C[C@@H]2C[C@@](C)(O)C(=O)N2CCCCc2ccccc2)C[C@@H](O)C[C@@H]1O (stereo partly drawn) | 0.3
C=C1/C(=C\C=C2/CCC[C@@]3(C)C2CC[C@@H]3[C@H](C)C[C@@H]2C[C@@](C)(O)C(=O)N2Cc2ccc(OC)cc2)C[C@@H](O)C[C@@H]1O (stereo partly drawn) | 0.3
C=C1/C(=C\C=C2/CCC[C@@]3(C)C2CC[C@@H]3[C@H](C)C[C@@H]2C[C@@](C)(O)C(=O)N2CCc2ccccc2)C[C@@H](O)C[C@@H]1O (stereo partly drawn) | 0.51
C=C1/C(=C\C=C2/CCC[C@@]3(C)C2CC[C@@H]3[C@H](C)C[C@H]2C[C@@](C)(O)C(=O)N2Cc2ccccc2)C[C@@H](O)C[C@@H]1O (stereo partly drawn) | 0.18
C=C1/C(=C\C=C2/CCC[C@@]3(C)C2CC[C@@H]3[C@H](C)C[C@H]2C[C@@](C)(O)C(=O)N2CCCCc2ccccc2)C[C@@H](O)C[C@@H]1O (stereo partly drawn) | 0.09

These compounds were tested against T2, Vitamin D3 receptor (Homo sapiens, UniProt P11473) (assay: Antagonist activity assessed by differentiation of 1,25-D3-induced HL60 cells). Conditions: hl-60.
T2 sequence (P11473 whole entry): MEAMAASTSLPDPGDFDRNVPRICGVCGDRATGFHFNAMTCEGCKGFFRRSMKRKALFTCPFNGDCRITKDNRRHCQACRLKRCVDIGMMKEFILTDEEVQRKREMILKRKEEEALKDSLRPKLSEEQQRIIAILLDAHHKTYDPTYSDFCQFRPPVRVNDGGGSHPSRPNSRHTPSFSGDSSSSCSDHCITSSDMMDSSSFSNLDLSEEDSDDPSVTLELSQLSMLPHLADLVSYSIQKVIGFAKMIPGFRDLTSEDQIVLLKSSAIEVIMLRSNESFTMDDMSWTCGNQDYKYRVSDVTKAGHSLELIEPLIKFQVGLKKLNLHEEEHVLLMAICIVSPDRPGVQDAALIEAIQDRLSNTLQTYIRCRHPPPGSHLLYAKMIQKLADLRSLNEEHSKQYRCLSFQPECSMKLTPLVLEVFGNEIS
Assay type: functional, cell-based
Method in brief: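 HL-60 cells in RPMI-1640 with 10% heat-inactivated FBS, seeded at 3 × 10³ cells/mL. Cells were given graded test compound in ethanol plus 1,25-D3 as the inducer, then cultured 96 h at 37 °C in 5% CO2 with no medium change. NBT (0.1%) and TPA (100 ng/mL) were added at final concentrations for 25 min at 37 °C. NBT-positive cells were counted on cytospin smears, and IC50 was taken.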

Compound | IC50
C=C1/C(=C\C=C2/CCC[C@@]3(C)C2CC[C@@H]3[C@H](C)C[C@H]2C[C@@](C)(O)C(=O)N2C(C)C)C[C@@H](O)C[C@@H]1O (stereo partly drawn) | Not Active
C=C1/C(=C\C=C2/CCC[C@@]3(C)C2CC[C@@H]3[C@H](C)C[C@H]2C[C@@](C)(O)C(=O)N2CCCc2ccccc2)C[C@@H](O)C[C@@H]1O (stereo partly drawn) | Not Active
C=C1/C(=C\C=C2/CCC[C@@]3(C)C2CC[C@@H]3[C@H](C)C[C@@H]2C[C@](C)(O)C(=O)N2Cc2ccccc2)C[C@@H](O)C[C@@H]1O (stereo partly drawn) | Not Active
C=C1/C(=C\C=C2/CCC[C@@]3(C)C2CC[C@@H]3[C@H](C)C[C@@H]2C[C@@](C)(O)C(=O)N2Cc2ccccc2)C[C@@H](O)C[C@@H]1O (stereo partly drawn) | Not Active
C=C1/C(=C\C=C2/CCC[C@@]3(C)C2CC[C@@H]3[C@H](C)C[C@@H]2C[C@](C)(O)C(=O)N2CCCc2ccccc2)C[C@@H](O)C[C@@H]1O (stereo partly drawn) | Not Active
C=C1/C(=C\C=C2/CCC[C@@]3(C)C2CC[C@@H]3[C@H](C)C[C@@H]2C[C@](C)(O)C(=O)N2C(C)C)C[C@@H](O)C[C@@H]1O (stereo partly drawn) | Not Active
C=C1/C(=C\C=C2/CCC[C@@]3(C)C2CC[C@@H]3[C@H](C)C[C@@H]2C[C@@](C)(O)C(=O)N2C(C)C)C[C@@H](O)C[C@@H]1O (stereo partly drawn) | Not Active
C=C1/C(=C\C=C2/CCC[C@@]3(C)C2CC[C@@H]3[C@H](C)C[C@H]2C[C@@](C)(O)C(=O)N2Cc2ccc(OC)cc2)C[C@@H](O)C[C@@H]1O (stereo partly drawn) | Not Active
C=C1/C(=C\C=C2/CCC[C@@]3(C)C2CC[C@@H]3[C@H](C)C[C@@H]2C[C@](C)(O)C(=O)N2CCc2ccccc2)C[C@@H](O)C[C@@H]1O (stereo partly drawn) | Not Active
C=C1/C(=C\C=C2/CCC[C@@]3(C)C2CC[C@@H]3[C@H](C)C[C@@H]2C[C@](C)(O)C(=O)N2CCCCc2ccccc2)C[C@@H](O)C[C@@H]1O (stereo partly drawn) | Not Active
C=C1/C(=C\C=C2/CCC[C@@]3(C)C2CC[C@@H]3[C@H](C)C[C@@H]2C[C@](C)(O)C(=O)N2Cc2ccc(OC)cc2)C[C@@H](O)C[C@@H]1O (stereo partly drawn) | Not Active
C=C1/C(=C\C=C2/CCC[C@@]3(C)C2CC[C@@H]3[C@H](C)C[C@@H]2C[C@@](C)(O)C(=O)N2CCCc2ccccc2)C[C@@H](O)C[C@@H]1O (stereo partly drawn) | Not Active
C=C1/C(=C\C=C2/CCC[C@@]3(C)C2CC[C@@H]3[C@H](C)C[C@@H]2C[C@@](C)(O)C(=O)N2CCCCc2ccccc2)C[C@@H](O)C[C@@H]1O (stereo partly drawn) | Not Active
C=C1/C(=C\C=C2/CCC[C@@]3(C)C2CC[C@@H]3[C@H](C)C[C@@H]2C[C@@](C)(O)C(=O)N2Cc2ccc(OC)cc2)C[C@@H](O)C[C@@H]1O (stereo partly drawn) | Not Active
C=C1/C(=C\C=C2/CCC[C@@]3(C)C2CC[C@@H]3[C@H](C)C[C@@H]2C[C@@](C)(O)C(=O)N2CCc2ccccc2)C[C@@H](O)C[C@@H]1O (stereo partly drawn) | Not Active
C=C1/C(=C\C=C2/CCC[C@@]3(C)C2CC[C@@H]3[C@H](C)C[C@H]2C[C@@](C)(O)C(=O)N2Cc2ccccc2)C[C@@H](O)C[C@@H]1O (stereo partly drawn) | Not Active
C=C1/C(=C\C=C2/CCC[C@@]3(C)C2CC[C@@H]3[C@H](C)C[C@H]2C[C@@](C)(O)C(=O)N2CCCCc2ccccc2)C[C@@H](O)C[C@@H]1O (stereo partly drawn) | Not Active

What follows are compounds tested against T3, Vitamin D3 receptor (Rattus norvegicus) (UniProt P13053) (assay: Inhibition of rat VDR mediated transactivation of luciferase in COS7 cells). Conditions: COS-7.
T3 sequence (whole entry): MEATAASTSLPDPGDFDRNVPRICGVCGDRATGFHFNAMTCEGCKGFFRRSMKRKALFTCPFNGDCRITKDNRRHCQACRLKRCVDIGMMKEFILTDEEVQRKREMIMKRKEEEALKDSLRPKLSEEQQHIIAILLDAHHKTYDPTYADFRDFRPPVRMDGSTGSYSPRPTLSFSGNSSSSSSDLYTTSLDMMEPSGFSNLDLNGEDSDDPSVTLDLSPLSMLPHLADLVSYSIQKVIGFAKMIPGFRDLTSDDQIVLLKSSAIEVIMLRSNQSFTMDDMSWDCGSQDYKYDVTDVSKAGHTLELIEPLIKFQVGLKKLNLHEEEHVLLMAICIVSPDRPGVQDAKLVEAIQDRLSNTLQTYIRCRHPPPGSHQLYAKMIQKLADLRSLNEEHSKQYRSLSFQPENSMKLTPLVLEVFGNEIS
Assay type: functional, cell-based

Compound | Activity
C=C1/C(=C\C=C2/CCC[C@@]3(C)C2CC[C@@H]3[C@H](C)C[C@H]2C[C@](C)(O)C(=O)N2Cc2ccccc2)C[C@@H](O)C[C@@H]1O (stereo partly drawn) | Dose-dependent effect

The compounds below were run against T4, Vitamin D3 receptor (Homo sapiens) (UniProt P11473) (assay: Inhibition of human VDR mediated transactivation of luciferase in COS7 cells). Conditions: COS-7.
T4 sequence (whole entry): T2 sequence (P11473 whole entry)
Assay type: functional, cell-based

Compound | Activity
C=C1/C(=C\C=C2/CCC[C@@]3(C)C2CC[C@@H]3[C@H](C)C[C@H]2C[C@](C)(O)C(=O)N2Cc2ccccc2)C[C@@H](O)C[C@@H]1O (stereo partly drawn) | Dose-dependent effect
